The values that follow come from ChEMBL document CHEMBL4118033, “Total Synthesis, Configuration Assignment, and Cytotoxic Activity Evaluation of Protulactone A” (J Nat Prod, 2017).

The source made the active and inactive calls. No cut-off for these calls is given here.

Holding throughout (assay type): functional, cell-based
One experiment concerns COLO 205. Kind of experiment: Antiproliferative activity against human COLO205 cells at 10 uM incubated for 48 hrs by sulforhodamine B assay. In outline: (§1)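 Run by the NCI Developmental Therapeutics Program (Division of Cancer Treatment and Diagnosis) as part of the NCI60 human tumour cell line panel screen. Each compound was tested at a single dose of 10 μM. Results are reported as one-dose mean graphs.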
For orientation: The SRB assay estimates cell density from bound dye.

The test system of the next experiment is Malme-3M. The experiment is described as follows: Antiproliferative activity against human MALME-3M cells at 10 uM incubated for 48 hrs by sulforhodamine B assay. The procedure, abridged: as §1
The subject of a further experiment is CAKI-1. Kind of experiment: Antiproliferative activity against human Caki1 cells at 10 uM incubated for 48 hrs by sulforhodamine B assay. The procedure, abridged: as §1
In another experiment the test system is MDA-MB-231. Kind of experiment: Antiproliferative activity against human MDA-MB-231 cells at 10 uM incubated for 48 hrs by sulforhodamine B assay. In outline: as §1
In the next experiment the test system is BT-549. The experiment is described as follows: Antiproliferative activity against human BT549 cells at 10 uM incubated for 48 hrs by sulforhodamine B assay. In outline:
as §1

The subject of the next experiment is NCI/ADR-RES. The experiment is described as follows: Antiproliferative activity against human NCI/ADR-RES cells at 10 uM incubated for 48 hrs by sulforhodamine B assay. In outline:
as §1

The test system of the next experiment is HT-29. Kind of experiment: Antiproliferative activity against human HT-29 cells at 10 uM incubated for 48 hrs by sulforhodamine B assay. The procedure, abridged:
as §1

The test system of a further experiment is SF-295. Kind of experiment: Antiproliferative activity against human SF295 cells at 10 uM incubated for 48 hrs by sulforhodamine B assay. In outline:
as §1

A further experiment deals with CCRF-CEM. Kind of experiment: Antiproliferative activity against human CCRF-CEM cells at 10 uM incubated for 48 hrs by sulforhodamine B assay. In outline:
as §1

The test system of another experiment is NCI-H322M. Kind of experiment: Antiproliferative activity against human NCI-H322M cells at 10 uM incubated for 48 hrs by sulforhodamine B assay. In outline:
as §1

A further experiment has as its system HL-60(TB). Kind of experiment: Antiproliferative activity against human HL-60(TB) cells at 10 uM incubated for 48 hrs by sulforhodamine B assay. In outline: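 Tested within the NCI60 cancer cell line panel screen run by the Developmental Therapeutics Program (Division of Cancer Treatment and Diagnosis, National Cancer Institute). Each stereoisomer was given at a single dose of 10 μM. Results are reported as one-dose mean graphs.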

In a further experiment the test system is MDA-MB-435. The experiment is described as follows: Antiproliferative activity against human MDA-MB-435 cells at 10 uM incubated for 48 hrs by sulforhodamine B assay. In outline: as §1
A further experiment relates to SK-MEL-5. Kind of experiment: Antiproliferative activity against human SK-MEL-5 cells at 10 uM incubated for 48 hrs by sulforhodamine B assay. In outline: as §1
The next experiment relates to K562. Kind of experiment: Antiproliferative activity against human K562 cells at 10 uM incubated for 48 hrs by sulforhodamine B assay. The procedure, abridged:
as §1

With `CC(=O)O[C@@H](C)[C@H]1O[C@H]2CC(=O)O[C@H]2[C@@H]1O`, the outcome in the experiment with COLO 205, in the experiment on Malme-3M, in the experiment on CAKI-1, in the experiment with MDA-MB-231, in the experiment on BT-549 and in the experiment with NCI/ADR-RES was inactive. In addition, the outcome in the experiment with HT-29, in the experiment with SF-295, in the experiment with CCRF-CEM, in the experiment with NCI-H322M, in the experiment on HL-60(TB) and in the experiment with MDA-MB-435 was inactive. In addition, the outcome in the experiment on SK-MEL-5 and in the experiment with K562 was inactive.

Consider `CC(=O)O[C@@H](C)[C@@H]1O[C@@H]2CC(=O)O[C@@H]2[C@H]1O`, for which the result with COLO 205, with Malme-3M, in the experiment with CAKI-1, with MDA-MB-231, with BT-549 and in the experiment with NCI/ADR-RES was inactive. Besides, the outcome in the experiment on HT-29, in the experiment with SF-295, in the experiment with CCRF-CEM, in the experiment with NCI-H322M, in the experiment with HL-60(TB) and in the experiment with MDA-MB-435 was inactive. For the same compound, the outcome with SK-MEL-5 and with K562 was inactive.

In the case of `O=C(/C=C/c1ccccc1)O[C@H](c1ccccc1)[C@@H]1O[C@@H]2CC(=O)O[C@@H]2[C@H]1O`, the result with COLO 205, with Malme-3M, in the experiment on CAKI-1, in the experiment with MDA-MB-231, with BT-549 and with NCI/ADR-RES was Active. In addition, the outcome in the experiment with HT-29, in the experiment on SF-295, with CCRF-CEM, in the experiment with NCI-H322M, in the experiment with HL-60(TB) and in the experiment on MDA-MB-435 was Active. Also, the outcome with SK-MEL-5 and with K562 was Active.

In the case of `O=C1C[C@H]2O[C@H]([C@@H](O)c3ccccc3)[C@H](O)[C@H]2O1`, the result in the experiment on COLO 205, with Malme-3M, in the experiment with CAKI-1, in the experiment on MDA-MB-231, in the experiment on BT-549 and with NCI/ADR-RES was Active. Further, the outcome with HT-29, in the experiment with SF-295, with CCRF-CEM, with NCI-H322M, with HL-60(TB) and in the experiment with MDA-MB-435 was Active. Moreover, the result with SK-MEL-5 and in the experiment with K562 was Active.

As for `CC(=O)O[C@H](C)[C@@H]1O[C@@H]2CC(=O)O[C@@H]2[C@H]1O`, the outcome in the experiment with COLO 205, with Malme-3M, in the experiment with CAKI-1, with MDA-MB-231, in the experiment on BT-549 and with NCI/ADR-RES was inactive. The outcome with HT-29, in the experiment with SF-295, with CCRF-CEM, in the experiment on NCI-H322M, in the experiment on HL-60(TB) and in the experiment with MDA-MB-435 was inactive. The outcome with SK-MEL-5 and in the experiment on K562 was inactive.

For the compound `O=C1C[C@H]2O[C@H]([C@H](O)c3ccccc3)[C@H](O)[C@H]2O1`, the outcome with COLO 205, in the experiment on Malme-3M, with CAKI-1, in the experiment with MDA-MB-231, in the experiment on BT-549 and with NCI/ADR-RES was Active. In addition, the result in the experiment with HT-29, with SF-295, in the experiment with CCRF-CEM, in the experiment on NCI-H322M, in the experiment on HL-60(TB) and in the experiment with MDA-MB-435 was Active. The result with SK-MEL-5 and with K562 was Active.

In the case of `CC(=O)O[C@H](C)[C@H]1O[C@H]2CC(=O)O[C@H]2[C@@H]1O`, the result in the experiment with COLO 205, with Malme-3M, in the experiment with CAKI-1, with MDA-MB-231, with BT-549 and with NCI/ADR-RES was inactive. The result with HT-29, in the experiment with SF-295, in the experiment on CCRF-CEM, with NCI-H322M, with HL-60(TB) and in the experiment with MDA-MB-435 was inactive. Besides, the result with SK-MEL-5 and with K562 was inactive.
